Results from PMC9446082 (Pharmacology Research & Perspectives, 2022).

Assays:
ERK phosphorylation = ERK phosphorylation in wild-type Sf9 cells; type: cell-based, Spodoptera frugiperda; conditions: wild-type (non-transfected) Sf9 cells, data not shown
[1] = system: GPER‐transduced Sf9 cells; assay: EdU incorporation proliferation assay in GPER-transduced Sf9 cells; type: cell-based; conditions: Spodoptera frugiperda, read-out: Cell proliferation IC50
GPER [2] = biological target: T1, GPER (Homo sapiens, UniProt Q99527); assay: [3H] 2-ME competition binding in GPER-transduced Sf9 cell particulate fractions
T1 sequence (Q99527 whole entry, species assumed): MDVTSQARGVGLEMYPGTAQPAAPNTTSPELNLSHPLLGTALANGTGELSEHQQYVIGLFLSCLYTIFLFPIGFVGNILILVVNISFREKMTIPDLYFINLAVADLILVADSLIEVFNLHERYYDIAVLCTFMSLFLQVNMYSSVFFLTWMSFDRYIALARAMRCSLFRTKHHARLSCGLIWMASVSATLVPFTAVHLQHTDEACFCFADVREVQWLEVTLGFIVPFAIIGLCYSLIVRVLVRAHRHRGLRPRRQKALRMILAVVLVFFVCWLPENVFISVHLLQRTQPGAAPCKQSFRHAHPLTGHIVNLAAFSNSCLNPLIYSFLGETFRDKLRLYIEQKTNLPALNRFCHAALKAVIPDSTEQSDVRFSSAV

GPER [3] = biological target: T1, GPER; assay: Guanine nucleotide sensitivity of [3H] 2-ME high-affinity binding; conditions: GppNHp 100 μM, 5 mM Mg++, n = 3
In short: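 Sf9 particulate fraction expressing baculovirus-delivered GPER, incubated with [³H]2-ME (0.5–2 nM) with or without 100 μM GppNHp. Mg⁺⁺ was 5 mM to favour the high-affinity agonist state. Binding was in Tris-HCl pH 7.4 buffer with BSA, 120 min at 15°C. Reactions were stopped with ice-cold buffer, filtered and scintillation counted. Specific binding is total minus binding with 100 nM cold 2-ME added 12 min before radioligand.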

GPER [4] = biological target: T1, GPER; assay: Dissociation rate of [3H] 2-ME binding in GPER-transduced Sf9 cells; conditions: corresponding to Koff
In short: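 Particulate fraction (1000 × g then 20 000 × g spins) from Sf9 cells 48 h after human GPER baculovirus infection. Incubated with 2 nM [³H]2-ME for 120 min at 15°C, then diluted tenfold with ice-cold binding buffer (50 mM Tris-HCl pH 7.4). Bound radioactivity was sampled from 5 to 120 s by vacuum filtration through cellulose nitrate and scintillation counting. Nonspecific binding was taken with 100 nM unlabelled 2-ME. Mean ± SD, n = 4.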

With `CC(=O)c1ccc2c(c1)[C@@H]1C=CC[C@@H]1[C@H](c1cc3c(cc1Br)OCO3)N2` (relative stereo) [G1, 1‐[(3aS,4R,9bR‐rel)‐4‐(6‐bromo‐1,3‐benzodioxol‐5‐yl)‐3a,4,5,9b‐tetrahydro‐[^3H]‐cyclopenta[c]quinolin‐8‐yl]‐ethanone] the “Inhibition of ERK phosphorylation in wild-type Sf9 cells” value (from here on “Inhibition of ERK phosphorylation”) (ERK phosphorylation) was “did not inhibit”.

For `COc1cc2c(cc1O)CC[C@@H]1[C@@H]2CC[C@]2(C)[C@@H](O)CC[C@@H]12` [2‐ME, 2‐Methoxyestradiol], the “Inhibition of ERK phosphorylation” value (ERK phosphorylation) was “did not inhibit”, the IC50 [1] was 0.026 nM and the Ki (GPER [2]) was 1.5 nM.

`C[C@]12CCC(=O)C=C1CC[C@@H]1[C@@H]2[C@@H](O)C[C@]2(C=O)[C@@H](C(=O)CO)CC[C@@H]12` [Aldosterone] was tested, and the “Inhibition of ERK phosphorylation” value (ERK phosphorylation) was “did not inhibit”, the IC50 [1] was 0.104 nM and the Ki (GPER [2]) was 24 nM.

With `C[C@]12CC[C@@H]3c4ccc(O)cc4CC[C@H]3[C@@H]1CC[C@@H]2O` [E2, Estradiol] the “Inhibition of ERK phosphorylation” value (ERK phosphorylation) was “did not inhibit”.

`Nc1nc2c(ncn2[C@@H]2O[C@H](COP(=O)(O)OP(=O)(O)NP(=O)(O)O)[C@@H](O)[C@H]2O)c(=O)[nH]1` [GppNHp] was tested, and the “Reduction of high-affinity [3H] 2-ME binding” value (“Reduction of high-affinity” below) (GPER [3]; [3H] 2-ME 0.5 nM) was 46 ± 23%, the “Reduction of high-affinity” value (GPER [3]; [3H] 2-ME 1 nM) was 19 ± 7% and the “Reduction of high-affinity” value (GPER [3]; [3H] 2-ME 2 nM) was 53 ± 24.

[^3H] 2‐methoxyestradiol gave a Dissociation half-life (GPER [4]) of 21 s.
